From ChEMBL document CHEMBL1138065, “Novel selective inhibitors of neutral endopeptidase for the treatment of female sexual arousal disorder. Synthesis and activity of functionalized glutaramides” (J Med Chem, 2006) come the findings set out here.

Data set [1] has as its target T1, Endothelin-converting enzyme 1 (Homo sapiens, UniProt P42892).
T1 sequence (P42892 whole entry): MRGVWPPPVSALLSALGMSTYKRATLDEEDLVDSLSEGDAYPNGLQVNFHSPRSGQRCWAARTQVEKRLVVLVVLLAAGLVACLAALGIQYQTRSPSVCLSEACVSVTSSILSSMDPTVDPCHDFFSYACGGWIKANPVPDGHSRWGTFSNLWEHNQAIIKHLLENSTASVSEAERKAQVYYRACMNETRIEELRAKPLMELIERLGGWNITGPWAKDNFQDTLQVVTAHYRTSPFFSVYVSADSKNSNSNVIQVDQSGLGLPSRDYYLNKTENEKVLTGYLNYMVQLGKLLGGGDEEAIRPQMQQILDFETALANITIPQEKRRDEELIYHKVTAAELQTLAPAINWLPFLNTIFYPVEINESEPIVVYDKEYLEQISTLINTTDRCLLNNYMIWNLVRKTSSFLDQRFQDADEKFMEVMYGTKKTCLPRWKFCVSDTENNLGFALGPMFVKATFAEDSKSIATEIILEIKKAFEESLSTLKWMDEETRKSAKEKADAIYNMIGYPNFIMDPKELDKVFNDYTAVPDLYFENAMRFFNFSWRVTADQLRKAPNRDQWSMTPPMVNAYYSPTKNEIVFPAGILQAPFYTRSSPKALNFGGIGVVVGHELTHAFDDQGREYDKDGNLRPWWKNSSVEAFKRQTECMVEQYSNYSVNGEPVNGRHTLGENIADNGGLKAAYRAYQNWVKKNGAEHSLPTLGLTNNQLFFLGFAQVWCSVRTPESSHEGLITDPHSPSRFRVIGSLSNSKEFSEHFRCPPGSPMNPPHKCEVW
The experiment in a line: Inhibition of human ECE1. The essentials:
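Enzyme: recombinant human ECE-1 extracellular domain (aa 73-753), taken from the media of transiently transfected CHO cells. Assay in 100 mM HEPES-KOH pH 7.0/1% DMSO with 1 µM big ET-1, 1 h at 37 °C. Stopped with an equal volume of 10 mM EDTA. ET-1 formed was read by ELISA, with enzyme diluted to give OD ≈1.0. Inhibitors were tested at a range of concentrations as % inhibition.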

Data set [2] is described as follows: Apparent permeability from apical to basolateral side of the Caco-2 cell membrane at pH 7.4 at 25 uM. Type of data set: ADME, cell-based. The settings on record: human, Caco-2, pH 7.4.
Data set [3] is described as follows: Apparent permeability from basolateral to apical side of the Caco-2 cell membrane at pH 7.4 at 25 uM. Type of data set: ADME, cell-based. The settings on record: human, Caco-2, pH 7.4. Background: Caco-2 cells form a polarised layer with tight junctions and transporters.
The nature of data set [4]: Stability in human liver microsome at 1 uM in presence of 0.5 uM CYP. It is filed as ADME. The conditions noted are these: liver microsomes, read-out: Stability. The method, boiled down: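 Substrate disappearance in human liver microsomes, 1 µM compound, 0.5 µM CYP.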
(In general: Liver microsomes are vesicles of endoplasmic reticulum, rich in cytochrome P450 enzymes.)

A short description of data set [5]: Lipophilicity, LogD at pH 7.4. The settings on record: buffer. Type of data set: physicochemical. The essentials:
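Partition measured between 1-octanol and water at pH 7.4.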

The target of data set [6] is T2, Neprilysin (Oryctolagus cuniculus, UniProt P08049).
T2 sequence (P08049 whole entry): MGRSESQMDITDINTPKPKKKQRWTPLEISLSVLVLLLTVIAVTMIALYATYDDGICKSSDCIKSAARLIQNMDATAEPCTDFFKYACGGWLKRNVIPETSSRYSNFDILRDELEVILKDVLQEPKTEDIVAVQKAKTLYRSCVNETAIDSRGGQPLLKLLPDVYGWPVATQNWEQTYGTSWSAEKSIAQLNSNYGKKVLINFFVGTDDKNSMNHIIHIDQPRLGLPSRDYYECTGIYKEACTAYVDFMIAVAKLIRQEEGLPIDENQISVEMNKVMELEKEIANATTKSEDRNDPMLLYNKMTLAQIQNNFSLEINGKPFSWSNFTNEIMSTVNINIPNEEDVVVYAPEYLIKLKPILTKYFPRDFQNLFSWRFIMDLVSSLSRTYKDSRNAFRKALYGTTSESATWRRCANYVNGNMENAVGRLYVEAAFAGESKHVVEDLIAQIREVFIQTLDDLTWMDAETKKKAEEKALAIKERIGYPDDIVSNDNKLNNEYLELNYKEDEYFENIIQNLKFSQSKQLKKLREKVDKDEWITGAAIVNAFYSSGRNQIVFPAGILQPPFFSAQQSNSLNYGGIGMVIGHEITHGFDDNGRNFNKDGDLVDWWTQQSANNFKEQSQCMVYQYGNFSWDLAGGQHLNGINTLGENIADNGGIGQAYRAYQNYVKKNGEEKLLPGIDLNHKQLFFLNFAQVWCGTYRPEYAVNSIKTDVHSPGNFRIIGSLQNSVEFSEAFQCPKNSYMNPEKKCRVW
Put plainly: Inhibition of rabbit NEP. The essentials: (§1)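 Fluorogenic substrate o-aminobenzoyl-D-Arg-Arg-Leu-ethylenediamine-2,4-dinitrophenyl in 50 mM Tris·Cl pH 7.4 (inhibitor dilutions with 4% DMSO). Enzyme was diluted to ≤10% conversion; incubation 1 h at 37 °C, stopped with phosphoramidon. 10-point half-log dilution series, duplicate points.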

For data set [7], the system named is Rattus norvegicus. The experiment in a line: Volume of distribution in male rat at 1 mg/kg, iv and po. It is filed as ADME, organism-based. Further details: dose 1 mg/kg, route oral. The conditions noted are these: in vivo. The essentials: (§2)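 Jugular-vein-cannulated rats got 1 mg/kg iv (tail vein) or po (gavage). Blood (0.2 mL) was drawn via the catheter into heparin tubes up to 24 h post-dose. Plasma was acidified with phosphoric acid and frozen, then extracted on C18 cartridges. Samples were quantified by LC-MS-MS with positive-ion MRM. Values are mean ± SD of three animals.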

Data set [8] in a line: Half life in male rat at 1 mg/kg, iv and po. The conditions noted are these: in vivo. It is filed as ADME, organism-based. Further details: dose 1 mg/kg, route oral. The method, boiled down: as §2
Data set [9] is described as follows: Stability in rat liver microsome. It is filed as ADME. The conditions noted are these: liver microsomes, read-out: Stability.
Data set [10] addresses T3, Neprilysin (Rattus norvegicus, UniProt P07861).
T3 sequence (P07861 whole entry): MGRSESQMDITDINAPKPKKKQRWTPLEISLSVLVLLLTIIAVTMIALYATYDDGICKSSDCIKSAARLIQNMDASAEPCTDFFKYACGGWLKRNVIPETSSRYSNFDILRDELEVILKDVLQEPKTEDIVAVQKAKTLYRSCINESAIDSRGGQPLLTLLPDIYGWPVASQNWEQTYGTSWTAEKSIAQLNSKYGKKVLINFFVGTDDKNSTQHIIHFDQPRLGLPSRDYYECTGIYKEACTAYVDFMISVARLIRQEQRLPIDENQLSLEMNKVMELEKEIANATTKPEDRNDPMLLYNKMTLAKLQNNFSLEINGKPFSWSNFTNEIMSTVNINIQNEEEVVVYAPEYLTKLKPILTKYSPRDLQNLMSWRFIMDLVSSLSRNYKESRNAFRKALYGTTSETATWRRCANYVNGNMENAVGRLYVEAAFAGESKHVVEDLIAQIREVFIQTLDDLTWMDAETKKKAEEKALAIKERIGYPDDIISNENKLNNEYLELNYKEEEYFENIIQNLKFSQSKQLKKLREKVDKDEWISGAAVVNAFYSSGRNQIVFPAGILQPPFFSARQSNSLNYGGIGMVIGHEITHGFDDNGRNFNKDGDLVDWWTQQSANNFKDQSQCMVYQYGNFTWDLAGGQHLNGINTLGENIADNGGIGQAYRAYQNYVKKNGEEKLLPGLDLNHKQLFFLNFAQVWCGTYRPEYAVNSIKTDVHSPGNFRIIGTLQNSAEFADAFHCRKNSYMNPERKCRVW
The experiment in a line: Inhibition of rat NEP. The method, boiled down: as §1

Data set [11] can be described thus: Tmax in male rat at 1 mg/kg, iv and po. Type of data set: ADME, organism-based. Further details: dose 1 mg/kg, route oral. The conditions noted are these: in vivo. The method, boiled down:
as §2

Data set [12] is described as follows: Cmax in male rat at 1 mg/kg, iv and po. Further details: dose 1 mg/kg, route oral. The settings on record: in vivo. It is filed as ADME, organism-based. The essentials: as §2
A short description of data set [13]: Percent of unbound ligand in male rat at 1 mg/kg, iv and po. It is filed as ADME, organism-based. Further details: dose 1 mg/kg, route oral. The settings on record: in vivo. The essentials:
(§3)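 Fraction unbound in rat plasma was measured at 1 µg/mL by equilibrium dialysis against isotonic Krebs-Ringer bicarbonate buffer, pH 7.4.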

The nature of data set [14]: Oral bioavailability in male rat at 1 mg/kg, iv and po. It is filed as ADME, organism-based. The settings on record: in vivo. The method, boiled down: as §2
In data set [15] the test system is Rattus norvegicus. Put plainly: Volume of distribution in female rat at 1 mg/kg, iv and po. The settings on record: in vivo. Type of data set: ADME, organism-based. Further details: dose 1 mg/kg, route oral. The method, boiled down:
as §2

Data set [16] is described as follows: Half life in female rat at 1 mg/kg, iv and po. The conditions noted are these: in vivo. Further details: dose 1 mg/kg, route oral. Type of data set: ADME, organism-based. The method, boiled down:
as §2

Data set [17] can be described thus: Tmax in female rat at 1 mg/kg, iv and po. Type of data set: ADME, organism-based. Further details: dose 1 mg/kg, route oral. The settings on record: in vivo. The method, boiled down: as §2
Data set [18] is described as follows: Cmax in female rat at 1 mg/kg, iv and po. Type of data set: ADME, organism-based. Further details: dose 1 mg/kg, route oral. The conditions noted are these: in vivo. The method, boiled down: as §2
Data set [19] can be described thus: Percent of unbound ligand in female rat at 1 mg/kg, iv and po. Type of data set: ADME, organism-based. Further details: dose 1 mg/kg, route oral. The settings on record: in vivo. The method, boiled down:
as §3

A short description of data set [20]: Oral bioavailability in female rat at 1 mg/kg, iv and po. Type of data set: ADME, organism-based. The settings on record: in vivo. The method, boiled down:
as §2

As to `CCC[C@@H](CC1(C(=O)Nc2nnc(CC)s2)CCCC1)C(=O)O`, the concentration for half-maximal inhibition (IC50) – broadly, the concentration at which inhibition is half-maximal – in data set [1] was over 3 µM.

In the case of `CCC[C@H](CC1(C(=O)Nc2nnc(C)s2)CCCC1)C(=O)O`, in data set [2], the Papp A→B (commonly how fast a substance crosses the layer from the apical side) at 25 µM was under 1 ×10⁻⁶ cm/s. Further, the Papp B→A (in general, the apparent permeability from the basolateral to the apical side of a cell layer) at 25 µM in [3] was found to be 2 ×10⁻⁶ cm/s. For the same compound, the half-life at 1 µM in data set [4] was over 2 h. The IC50 in data set [1] is over 3 µM.

For the compound `CCCC(CC1(C(=O)Nc2nnc(CC)s2)CCCC1)C(=O)O` (racemic), the logD – broadly, lipophilicity at a set pH, counting ionised and neutral species – in data set [5] was 0.5.

On to `CCC[C@@H](CC1(C(=O)NC2(CO)Cc3ccccc3C2)CCCC1)C(=O)O`, for which the IC50 in data set [1] was over 3 µM.

As for `CCC[C@H](CC1(C(=O)Nc2nnc(CC)s2)CCCC1)C(=O)O`, the 50% inhibitory concentration (IC50) at Neprilysin [6] is 0.0102 µM; in [1] it was over 3 µM; against Neprilysin [10], 0.0143 µM. Moreover, the Vdss in the data set with Rattus norvegicus [7] was 0.4 L/kg; in the data set on Rattus norvegicus [15] it was 0.9 L/kg. In addition, the values for the half-life in [8], in data set [9] and in data set [16] were 1.7 h, over 2 h and 2.1 h, respectively. In addition, the Papp A→B at 25 µM in data set [2] stood at 9 ×10⁻⁶ cm/s. In addition, the basolateral-to-apical permeability (Papp B→A) at 25 µM in [3] came out at 14 ×10⁻⁶ cm/s. Further, in data set [4], the half-life at 1 µM is over 2 h. Also, the time of peak concentration (Tmax) in [11] and in [17] was 1 h each time. Moreover, the Cmax – broadly, the peak of the concentration-time curve – in [12] is 1180 ng/mL; in data set [18], 1460 ng/mL. In addition, the Fu was found to be 10.6% in data set [13] and 13% in [19]. Moreover, the figures for the bioavailability in data set [14] and in data set [20] were 103% and 131%, respectively.

Take `CCCC(CC1(C(=O)NC2(CO)Cc3ccccc3C2)CCCC1)C(=O)O` (racemic): in the data set on Rattus norvegicus [7], the Vdss was determined as 3.9 L/kg. Further, the half-life in data set [8] is 2 h. For the same compound, in data set [5], the logD came out at 1.1. Further, the Tmax (as a rule, the time at which the peak concentration occurs) in data set [11] was found to be 0.25 h. This compound came in with a maximum concentration (Cmax) in [12] of 311 ng/mL. Moreover, in data set [14], the bioavailability was 108%.

In turn, `CCCC(CC1(C(=O)Nc2nnc(C)s2)CCCC1)C(=O)O` (racemic) yielded a logD in data set [5] of 0.1.

In the data set with Rattus norvegicus [7], `CCC[C@H](CC1(C(=O)NC2(CO)Cc3ccccc3C2)CCCC1)C(=O)O` returned a Vdss of 4.7 L/kg. Also, the half-life in [8] was 1.5 h; in data set [9] it was over 2 h. In addition, in [2], the Papp A→B at 25 µM was found to be 6 ×10⁻⁶ cm/s. For the same compound, in data set [3], the Papp B→A at 25 µM was found to be 10 ×10⁻⁶ cm/s. The half-life at 1 µM in data set [4] is 1.03 h. For the same compound, the IC50 in data set [1] was over 3 µM. In data set [11], the Tmax amounted to 0.25 h. The peak level in data set [12] (Cmax) was 233 ng/mL. The same compound displayed a Fu in [13] of 24.3%. In addition, the bioavailability in [14] came out at 144%.
